Results as given in ChEMBL document CHEMBL4190389, “Synthesis and activity of di- or trisubstituted N-(phenoxyalkyl)- or N-{2-[2-(phenoxy)ethoxy]ethyl}piperazine derivatives on the central nervous system” (Bioorg Med Chem Lett, 2018).
Activity calls are given as the source filed them. No cut-off for these calls is given here.

Experiments:
[1] = system: Mus musculus; assay: Antidepressant-like activity in Albino Swiss CD-1 mouse assessed as immobility time at 20 mg/kg, ip administered 30 mins prior to test measured for last 4 mins of 6 mins observation by forced swim test (reference value: 153.9 to 201.9 secs); format: functional
[2] = target: T1, 5-hydroxytryptamine receptor 1A (Homo sapiens) (UniProt P08908); assay: (§1) Antagonist activity at human 5-HT1A receptor expressed in CHO-K1 cells co-expressing Galpha16 assessed as decrease in serotonin calcium mobilization preincubated for 25 mins followed by serotonin challenge measured for 30 secs by aequorin-derived luminescence assay; format: functional, cell-based
T1 sequence (whole entry): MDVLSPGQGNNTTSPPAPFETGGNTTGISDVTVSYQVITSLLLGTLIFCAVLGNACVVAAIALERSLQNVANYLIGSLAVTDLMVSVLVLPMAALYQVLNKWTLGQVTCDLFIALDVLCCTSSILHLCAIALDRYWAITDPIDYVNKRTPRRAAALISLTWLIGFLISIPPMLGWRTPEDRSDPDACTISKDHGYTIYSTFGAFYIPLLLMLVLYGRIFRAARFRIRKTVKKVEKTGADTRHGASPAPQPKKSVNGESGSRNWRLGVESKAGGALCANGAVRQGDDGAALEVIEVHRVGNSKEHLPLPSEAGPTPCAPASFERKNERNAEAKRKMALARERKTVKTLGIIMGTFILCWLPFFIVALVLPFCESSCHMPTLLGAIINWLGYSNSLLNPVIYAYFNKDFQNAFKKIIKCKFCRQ

[3] = target: T2, 5-hydroxytryptamine receptor 1A (Homo sapiens, UniProt P08908); assay: as §1; format: functional, cell-based
T2 sequence (P08908 whole entry): T1 sequence (whole entry)

[4] = target: T1, 5-hydroxytryptamine receptor 1A (Homo sapiens); assay: Antagonist activity at human 5-HT1A receptor expressed in CHO-K1 cells co-expressing Galpha16 assessed as decrease in serotonin-induced calcium mobilization preincubated for 25 mins followed by serotonin challenge measured for 30 secs by aequorin-derived luminescence assay relative to control; format: functional, cell-based
[5] = target: T3, 5-hydroxytryptamine receptor 7 (Homo sapiens, UniProt P34969); assay: Antagonist activity at human 5-HT7 receptor expressed in CHO-K1 cells assessed as decrease in serotonin-induced cAMP level after 1 hr by TR-FRET assay; format: functional, cell-based
[6] = target: 5-hydroxytryptamine receptor 6 (Homo sapiens, UniProt P50406); assay: Displacement of [3H]LSD from recombinant human 5-HT6 receptor expressed in CHO cells cell membranes after 60 mins by liquid scintillation counting method
[7] = target: T4, 5-hydroxytryptamine receptor 2A (Homo sapiens, UniProt P28223); assay: Antagonist activity at human 5-HT2A receptor expressed in CHO-K1 cells co-expressing Galpha16 assessed as decrease in serotonin calcium mobilization preincubated for 30 mins followed by serotonin challenge measured for 30 secs by aequorin-derived luminescence assay; format: functional, cell-based
[8] = target: T3, 5-hydroxytryptamine receptor 7; assay: Agonist activity at human 5-HT7 receptor expressed in CHO-K1 cells assessed as increase in serotonin-induced cAMP level after 1 hr by TR-FRET assay relative to serotonin; format: functional, cell-based
[9] = target: T3, 5-hydroxytryptamine receptor 7; assay: Antagonist activity at human 5-HT7 receptor expressed in CHO-K1 cells assessed as decrease in serotonin-induced cAMP level after 1 hr by TR-FRET assay relative to control; format: functional, cell-based
[10] = target: T5, D(2) dopamine receptor (Homo sapiens, UniProt P14416); assay: Displacement of [3H]methylspiperonee from recombinant human D2 receptor expressed in HEK293 cells cell membranes after 60 mins by liquid scintillation counting method
[11] = target: T3, 5-hydroxytryptamine receptor 7; assay: biochemical; format: cell-based, CHO
[12] = target: T5, D(2) dopamine receptor; assay: Agonist activity at human D2 receptor expressed in CHO-K1 cells co-expressing Galphaqi5 assessed as increase in calcium mobilization measured for 30 secs by aequorin-derived luminescence assay; format: functional, cell-based
[13] = target: T2, 5-hydroxytryptamine receptor 1A; assay: Displacement of [3H]8-OH-DPAT from recombinant human 5-HT1A receptor expressed in HEK293 cell membranes after 60 mins by liquid scintillation counting method
[14] = target: T5, D(2) dopamine receptor; assay: Agonist activity at human D2 receptor expressed in CHO-K1 cells co-expressing Galphaqi5 assessed as increase apomorphine-induced calcium mobilization measured for 30 secs by aequorin-derived luminescence assay relative to apomorphine; format: functional, cell-based
[15] = system: Mus musculus; assay: Toxicity in Albino Swiss CD-1 mouse assessed as effect on locomotory activity at 5 to 10 mg/kg, ip administered for 30 mins prior to test measured for 1 min; format: organism-based; conditions: in vivo
In short: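 Mice dosed i.p. 30 min before test; vehicle groups received 0.9% NaCl. Spontaneous locomotion scored as number of crossings during a 1-min session. Each dose compared with its own vehicle group by Student t-test; mean ± SEM, n = 8–10 mice per group.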

[16] = target: T1, 5-hydroxytryptamine receptor 1A (Homo sapiens); assay: Agonist activity at human 5-HT1A receptor expressed in CHO-K1 cells co-expressing Galpha16 assessed as increase in calcium mobilization measured for 30 secs by aequorin-derived luminescence assay relative to serotonin; format: functional, cell-based
[17] = system: Mus musculus; assay: Antidepressant-like activity in Albino Swiss CD-1 mouse assessed as immobility time at 5 mg/kg, ip administered 30 mins prior to test measured for last 4 mins of 6 mins observation by forced swim test (reference value: 153.9 to 201.9 secs); format: functional
[18] = target: T6, Alpha-1A adrenergic receptor (Homo sapiens, UniProt P35348); assay: Displacement of [3H]prazosin from recombinant human alpha1 adrenoceptor expressed in CHO cell membranes after 30 mins by liquid scintillation counting method
T6 sequence (P35348 whole entry): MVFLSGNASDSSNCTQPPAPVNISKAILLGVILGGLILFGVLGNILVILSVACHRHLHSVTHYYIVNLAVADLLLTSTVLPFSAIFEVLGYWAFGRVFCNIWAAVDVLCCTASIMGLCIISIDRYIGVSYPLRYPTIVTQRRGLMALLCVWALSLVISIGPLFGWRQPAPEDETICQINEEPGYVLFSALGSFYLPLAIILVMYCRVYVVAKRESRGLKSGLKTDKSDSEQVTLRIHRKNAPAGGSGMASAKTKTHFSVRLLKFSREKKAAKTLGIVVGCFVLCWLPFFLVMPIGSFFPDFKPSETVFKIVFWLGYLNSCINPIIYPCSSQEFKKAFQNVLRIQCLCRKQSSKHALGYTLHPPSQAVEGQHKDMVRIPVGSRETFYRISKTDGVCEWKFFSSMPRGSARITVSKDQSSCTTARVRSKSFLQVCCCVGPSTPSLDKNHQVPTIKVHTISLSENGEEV

[19] = system: Mus musculus; assay: Antidepressant-like activity in Albino Swiss CD-1 mouse assessed as immobility time at 10 mg/kg, ip administered 30 mins prior to test measured for last 4 mins of 6 mins observation by forced swim test (reference value: 153.9 to 201.9 secs); format: functional
[20] = target: T4, 5-hydroxytryptamine receptor 2A; assay: biochemical; format: cell-based, HEK293
[21] = system: Mus musculus; assay: Anxiolytic-like activity in Albino Swiss CD-1 mouse assessed as increase in number of punished crossings at 5 to 10 mg/kg, ip administered for 30 mins prior to test measured for 1 min by four-plate test; format: functional, organism-based
In short: (§2)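 Four-plate test in mice, i.p., 30 min before test; vehicle 0.9% NaCl; doses 1.25–10 mg/kg; number of punished crossings counted; mean ± SEM, n = 8–10 mice per group; ANOVA F statistics.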

[22] = target: T5, D(2) dopamine receptor; assay: Antagonist activity at human D2 receptor expressed in CHO-K1 cells co-expressing Galphaqi5 assessed as decrease in apomorphine-induced calcium mobilization preincubated for 30 mins followed by apomorphine challenge measured for 30 secs by aequorin-derived luminescence assay; format: functional, cell-based
[23] = Neurotoxicity in ip dosed Albino Swiss CD-1 mouse assessed as minimum dose required to induce motor impairment treated 30 mins prior to test by rotarod test; format: toxicity, organism-based; conditions: in vivo
[24] = system: Mus musculus; assay: Anxiolytic-like activity in Albino Swiss CD-1 mouse assessed as increase in number of punished crossings at 2.5 mg/kg, ip administered for 30 mins prior to test measured for 1 min by four-plate test; format: functional, organism-based; in short: as §2
[25] = Protection index, ratio of TD50 for motor impairment in ip dosed Swiss albino CD-1 mouse to ED50 for protection against 50 Hz current-induced seizures in ip dosed Swiss albino CD-1 mouse; format: toxicity, organism-based, Swiss CD-1; conditions: in vivo, read-out: Ratio TD50/ED50
[26] = system: Mus musculus; assay: Toxicity in Albino Swiss CD-1 mouse assessed as effect on locomotory activity at 1.25 to 5 mg/kg, ip administered for 30 mins prior to test measured for 1 min; format: organism-based; conditions: in vivo
[27] = system: Mus musculus; assay: Toxicity in Albino Swiss CD-1 mouse assessed as death at 20 to 40 mg/kg, ip; format: organism-based; conditions: in vivo
In short: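 Deaths counted in mice during maximal electroshock (MES) seizure testing after i.p. dosing, 6 mice per dose (3 or 1 at some top doses); recorded as number dead/number tested alongside protection and rotarod motor impairment (10 rpm); untreated control group included.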

[28] = system: Mus musculus; assay: Anxiolytic-like activity in Albino Swiss CD-1 mouse assessed as increase in number of punished crossings at 5 mg/kg, ip administered for 30 mins prior to test measured for 1 min by four-plate test; format: functional, organism-based; in short: as §2
[29] = system: Mus musculus; assay: Anticonvulsant activity in ip dosed Albino Swiss CD-1 mouse assessed as dose required to protect against 50 Hz current-induced seizure; format: functional; conditions: Swiss CD-1, ip

T3 sequence (P34969 whole entry): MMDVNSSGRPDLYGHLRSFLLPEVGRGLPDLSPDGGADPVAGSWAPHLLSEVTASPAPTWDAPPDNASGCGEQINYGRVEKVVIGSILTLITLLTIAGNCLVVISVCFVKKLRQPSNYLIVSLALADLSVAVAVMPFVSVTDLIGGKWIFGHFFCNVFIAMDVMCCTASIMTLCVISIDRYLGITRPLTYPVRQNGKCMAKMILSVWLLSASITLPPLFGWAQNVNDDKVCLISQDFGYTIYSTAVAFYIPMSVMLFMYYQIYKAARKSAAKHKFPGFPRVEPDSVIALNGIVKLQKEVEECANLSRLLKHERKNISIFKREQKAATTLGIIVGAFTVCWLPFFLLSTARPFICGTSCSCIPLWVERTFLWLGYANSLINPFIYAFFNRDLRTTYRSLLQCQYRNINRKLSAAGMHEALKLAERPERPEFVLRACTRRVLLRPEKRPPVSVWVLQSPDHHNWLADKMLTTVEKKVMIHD
T4 sequence (P28223 whole entry): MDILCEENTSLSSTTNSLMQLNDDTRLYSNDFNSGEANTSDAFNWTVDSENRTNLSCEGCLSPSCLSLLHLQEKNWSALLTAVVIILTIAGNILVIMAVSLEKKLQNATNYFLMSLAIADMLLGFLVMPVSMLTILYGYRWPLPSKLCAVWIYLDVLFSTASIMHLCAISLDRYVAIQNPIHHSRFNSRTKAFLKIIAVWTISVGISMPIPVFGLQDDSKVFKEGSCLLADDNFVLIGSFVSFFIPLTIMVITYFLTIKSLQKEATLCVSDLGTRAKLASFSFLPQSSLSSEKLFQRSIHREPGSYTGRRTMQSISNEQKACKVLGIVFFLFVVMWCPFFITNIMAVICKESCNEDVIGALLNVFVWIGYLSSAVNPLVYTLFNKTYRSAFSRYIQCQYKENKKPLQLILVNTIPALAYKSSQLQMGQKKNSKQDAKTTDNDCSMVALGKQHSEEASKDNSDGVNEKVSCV
T5 sequence (P14416 whole entry): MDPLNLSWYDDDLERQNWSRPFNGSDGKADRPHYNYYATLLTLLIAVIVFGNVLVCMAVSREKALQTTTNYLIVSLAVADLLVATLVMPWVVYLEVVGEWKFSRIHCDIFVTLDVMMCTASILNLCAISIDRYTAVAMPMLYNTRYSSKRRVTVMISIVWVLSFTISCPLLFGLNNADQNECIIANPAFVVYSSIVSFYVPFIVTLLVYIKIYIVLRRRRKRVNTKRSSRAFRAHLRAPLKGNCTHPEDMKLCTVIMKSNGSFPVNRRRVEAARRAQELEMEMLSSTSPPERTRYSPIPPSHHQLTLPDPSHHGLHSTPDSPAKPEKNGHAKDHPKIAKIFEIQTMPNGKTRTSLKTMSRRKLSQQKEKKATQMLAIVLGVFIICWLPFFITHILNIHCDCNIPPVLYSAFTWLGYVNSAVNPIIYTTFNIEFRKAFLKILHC
Chain of 5-hydroxytryptamine receptor 6 (P50406 whole entry): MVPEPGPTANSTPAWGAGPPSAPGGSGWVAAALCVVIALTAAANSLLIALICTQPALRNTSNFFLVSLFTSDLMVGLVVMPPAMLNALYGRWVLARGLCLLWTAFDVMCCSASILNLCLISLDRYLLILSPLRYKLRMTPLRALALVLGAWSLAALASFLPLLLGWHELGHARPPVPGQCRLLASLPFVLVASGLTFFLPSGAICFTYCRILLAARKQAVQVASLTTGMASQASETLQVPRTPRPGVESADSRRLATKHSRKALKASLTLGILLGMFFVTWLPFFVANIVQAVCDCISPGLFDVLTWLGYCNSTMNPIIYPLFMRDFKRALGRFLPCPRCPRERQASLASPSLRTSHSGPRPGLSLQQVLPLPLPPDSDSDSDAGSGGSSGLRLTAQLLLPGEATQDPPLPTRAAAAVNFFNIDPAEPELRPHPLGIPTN

Question: With `Cc1cc(OCCCN2CCN(c3ccccc3)CC2)ccc1Cl.Cl.Cl` as the compound, how does the Time [1] read?
Answer: 172.1 s

Question: What about the Kb [2] of the same compound?
Answer: 71.5 nM

Question: And the IC50 [3]?
Answer: 291 nM

Question: And the Emax [4]?
Answer: 6%

Question: What about the IC50 [5] of the same compound?
Answer: 5790 nM

Question: And the Kb [5]?
Answer: 2460 nM

Question: What about the Ki [6] of the same compound?
Answer: > 5000 nM

Question: What about the IC50 [7] of the same compound?
Answer: 85800 nM

Question: And the Emax [8]?
Answer: 11%

Question: What about the Emax [9] of the same compound?
Answer: 15%

Question: What about the Ki [10] of the same compound?
Answer: 299 nM

Question: And the Ki [11]?
Answer: 90 nM

Question: And the EC50 [12]?
Answer: 757 nM

Question: And the Ki [13]?
Answer: 20 nM

Question: What about the Emax [14] of the same compound?
Answer: 48%

Question: And the Activity [15]?
Answer: Non-Toxic

Question: What about the Emax [16] of the same compound?
Answer: 11%

Question: And the Time [17]?
Answer: 189.1 s

Question: And the Ki [18]?
Answer: 93 nM

Question: What about the Time [19] of the same compound?
Answer: 188.9 s

Question: What about the Ki [20] of the same compound?
Answer: 76 nM

Question: And the Activity [21]?
Answer: inactive

Question: For `COc1ccccc1N1CCN(CCOCCOc2c(C)cc(C)cc2C)CC1.Cl.Cl`, which IC50 [22] is on record?
Answer: 82 nM

Question: And the Kb [22]?
Answer: 24.4 nM

Question: What about the Time [1] of the same compound?
Answer: 150.6 s

Question: And the TD50 at 0.5 h [23]?
Answer: 31.5 mg/kg

Question: And the Kb [2]?
Answer: 13.9 nM

Question: What about the IC50 [3] of the same compound?
Answer: 56.8 nM

Question: What about the Emax [4] of the same compound?
Answer: 20%

Question: What about the IC50 [5] of the same compound?
Answer: 1840 nM

Question: What about the Kb [5] of the same compound?
Answer: 783 nM

Question: And the Ki [6]?
Answer: 2430 nM

Question: And the IC50 [7]?
Answer: 18200 nM

Question: And the Activity [24]?
Answer: Active

Question: What about the Emax [8] of the same compound?
Answer: 11%

Question: What about the selectivity ratio [25] of the same compound?
Answer: 1.19

Question: What about the Activity [26] of the same compound?
Answer: Non-Toxic

Question: What about the Emax [9] of the same compound?
Answer: 3%

Question: And the Ki [10]?
Answer: 189 nM

Question: And the Ki [11]?
Answer: 70 nM

Question: What about the Activity [27] of the same compound?
Answer: Non-Toxic

Question: What about the Activity [28] of the same compound?
Answer: Active

Question: And the Ki [13]?
Answer: 5 nM

Question: What about the Emax [14] of the same compound?
Answer: 1%

Question: What about the Emax [16] of the same compound?
Answer: 3%

Question: What about the Time [17] of the same compound?
Answer: 138.5 s

Question: What about the Ki [18] of the same compound?
Answer: 15 nM

Question: What about the ED50 [29] of the same compound?
Answer: 26.3 mg/kg

Question: And the Time [19]?
Answer: 131.3 s

Question: And the Ki [20]?
Answer: 245 nM
